Experimental data from paper PMC10622838 (The Journal of Biological Chemistry, 2023).

Experiments:
[1] = system: GPR64; test: CRE-Luc assay, GPR64 overexpressed in HEK293T cells; format: cell-based, human
Outline: (§1)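 HEK293T cells plated in DMEM + 10% FBS 24 h before polyethylenimine co-transfection with receptor in pcDNA3.1, rat insulin II promoter CRE-firefly luciferase, and phRLuc-N1 Renilla control. Cells were reseeded at 80,000/well 6 h later, serum-starved 4 h at 36 h, then given synthetic peptide in DMSO for 4 h. Firefly luminescence (Steady-Glo) was normalised to RLuc (3 μM coelenterazine h). Mean ± SD, ≥3 independent experiments.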

[2] = system: EoL-1 cells; test: cAMP accumulation; format: cell-based, human; conditions: from combined Fig. 5F and Fig. 5H
[3] = system: GPR114; test: CRE-Luc assay, GPR114 overexpressed in HEK293T cells; format: cell-based, human
Outline: as §1

[4] = system: GPR114-A230M (CTF-only, compromised TA); test: CRE-luciferase reporter assay, GPR114-A230M; format: cell-based, human; conditions: HEK293T, thrombin 4 h, FLuc/RLuc ratio, Fig. 4C
[5] = system: PAR1-GPR56 fusion / G13; test: G13 GTPγS binding kinetics, PAR1-GPR56 fusion Sf9 membranes; format: biochemical, human; conditions: Fig. S1A

Substance: TYFAVLM [P7 GPR114-AP]
- activation in CRE-Luc assay ([1]; GPR64, Fig. 5H, as summarised in Discussion): did not activate GPR114 nor GPR64
- CRE-Luc activity (stimulation) ([1]; TA-compromised (ΔTA) 7TM version of GPR64, Fig. 5H): did not stimulate cAMP production in any condition
- CRE-Luc activity (stimulation) ([1]; full length GPR64, Fig. 5H): did not stimulate cAMP production in any condition
- target specificity of cAMP stimulation in EoL-1 cells (conclusion) [2]: promiscuously stimulates cAMP accumulation via a yet to be determined GPCR
- activation in CRE-Luc assay ([3]; GPR114, Fig. 5H, as summarised in Discussion): did not activate GPR114 nor GPR64
- CRE-Luc activity (stimulation) ([3]; TA-compromised (ΔTA) 7TM version of GPR114, Fig. 5H): did not stimulate cAMP production in any condition
- CRE-Luc activity (stimulation) ([3]; full length GPR114, Fig. 5H): did not stimulate cAMP production in any condition

Substance: Thrombin
- thrombin-dependent CRE-luciferase activation [4]: not stimulated by thrombin
- thrombin-dependent activation of purified G13 [5]: strong thrombin-dependent activation of purified G13
